According to paper PMC5405180 (EBioMedicine, 2017):
Where a SMILES comes first, the peptide text is derived from it. The star is where a group is joined. Cbz = O=C(OCc1ccccc1)*

What was measured:
NFAT1 = assay: NFAT promoter reporter assay; type: cell-based, human; details: HEK293 cells stimulated with PMA, 1 μM
ROS = ROS production by flow cytometry; type: cell-based, murine; details: RAW 264.7, LPS 1 µg/ml, KRN2 0.8 µM
NFAT5 [1] = assay: NFAT5-dependent GFP reporter assay; type: cell-based, murine; details: for IC50: Mus musculus, RAW264.7, read-out: IC50, NFAT5-dependent reporter activity
In short: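 Cells were stimulated with LPS (1 μg/ml) for 20 h alongside graded test compound or BBR. GFP was read by flow cytometry and expressed as % ΔMFI = (treated MFI − untreated MFI) × 100 / untreated MFI.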

NF-κB p65 = assay: p65 phosphorylation/translocation and IκB degradation; type: cell-based, murine; details: RAW 264.7, LPS 1 µg/ml
In short: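 RAW 264.7 cells were incubated in cytoplasmic lysis buffer for 15 min on ice and centrifuged; the supernatant was taken as the cytosolic fraction. The pellet was taken up in nuclear lysis buffer and spun for 20 min at 12,000 rpm. Fractions were run on SDS-PAGE, transferred to nitrocellulose and probed for p65, with NMP p84 and α-tubulin as fraction markers, using ECL detection. Whole-cell lysates were prepared in RIPA buffer for 15 min at 4 °C and protein measured by Bradford assay.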

NFAT5 promoter = assay: Nfat5 promoter GFP reporter assay; type: cell-based, murine; details: RAW 264.7, 1 μM
In short: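 RAW 264.7 cells carried a GFP reporter containing two NF-κB binding sites from upstream of the Nfat5 gene. Cells were preincubated with test compound (1 μM) for 1 h, then stimulated for 20 h with either LPS (1 μg/ml) or NaCl (45 mM). GFP was measured by flow cytometry as % ΔMFI relative to untreated cells. Three independent experiments.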

p38 MAPK = p38 MAPK activity; type: cell-based; details: RAW 264.7, LPS 1 µg/ml, KRN2 0.8 µM
[2] = test system: murine peritoneal macrophages; assay: High salt-stimulated murine peritoneal macrophages; type: cell-based; details: NaCl 45 mM 6 h, 0.8 μM
murine splenocytes = assay: LPS-stimulated murine splenocytes; type: cell-based; details: total splenocytes of mice, LPS 1 μg/ml 24 h, 0.8 μM
[3] = Pharmacokinetic profile in rats; type: in vivo; details: rat
In short: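 Rats were dosed intravenously or orally and plasma concentration–time profiles were obtained. Half-life came from the oral profile. Oral bioavailability (F%) was calculated from oral versus intravenous exposure.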

[4] = test system: murine peritoneal macrophages; assay: LPS-stimulated murine peritoneal macrophages; type: cell-based; details: 0.8 μM
CREB = CREB promoter reporter assay; type: cell-based; details: 1 µM test compound
[5] = molecular target: NF-κB p65 binding to the Nfat5 promoter (Mus musculus, UniProt Q04207); assay: ChIP assay; type: cell-based, murine; details: RAW 264.7, 1 μM, LPS 1 μg/ml 12 h
In short: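 RAW 264.7 cells were pretreated with test compound (1 μM) for 1 h, then given LPS (1 μg/ml) for 12 h. Cells were fixed in 1% formaldehyde for 10 min at 37 °C, nuclei isolated and chromatin sonicated, with an input aliquot kept. Immunoprecipitation used anti-p65. DNA was extracted with phenol/chloroform, ethanol-precipitated and PCR-amplified with Nfat5 promoter primers; Nfat5 exon primers served as negative control. Three independent experiments.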

RAW 264.7 cells = assay: NO production; type: cell-based, murine; details: RAW 264.7, LPS 1 μg/ml 24 h, Griess assay
In short: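 RAW 264.7 macrophages were kept in RPMI 1640 with 10% FBS. Cells were preincubated for 1 h with graded test compound, then stimulated with LPS (1 μg/ml) for 24 h. Supernatant was mixed with an equal volume of Griess reagent for 15 min at room temperature to give nitrite. Three independent experiments, each in triplicate, mean ± SD.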

NFAT5 [6] = assay: High salt-induced NFAT5 and tonicity-inducible gene expression in RAW 264.7; type: cell-based, murine; details: for high salt-induced increase in NFAT5 mRNA and protein: RAW 264.7, NaCl 45 mM 12 h, KRN2 1 μM, SB203580 5 μM
RAW 264.7 macrophages = assay: Pro-inflammatory NFAT5 target gene expression in LPS-stimulated RAW 264.7; type: cell-based, murine
[7] = test system: adjuvant-induced arthritis (AIA) in mice; assay: Adjuvant-induced arthritis; type: in vivo
In short: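 AIA induced in 8-week-old C57BL/6 mice with 2 mg CFA given intradermally. Test compound was given at 3 mg/kg i.p. daily for 2 weeks, with PBS as vehicle. Ankle and footpad thickness were tracked over the 2 weeks (6 mice/group, mean ± SD). Joints were fixed in […] for 1 day and decalcified in 5% formic acid for 2 weeks. Sections were blocked with 10% goat serum, then stained overnight at 4 °C with anti-F4/80 (1/50), biotinylated anti-rabbit IgG, streptavidin-peroxidase and DAB.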

[8] = test system: mice with collagen-induced arthritis (CIA); assay: Collagen-induced arthritis; type: in vivo
[9] = molecular target: NF-κB p65 binding to Nfat5 promoter 1 (Homo sapiens, UniProt Q04206); assay: Electrophoretic mobility shift assay; details: recombinant p65 400 ng; KRN2 5, 20, 50 μM; MG132 20 μM
ELK = ELK promoter reporter assay; type: cell-based; details: 1 µM test compound
NFAT5 [10] = assay: LPS-induced NFAT5 expression and nuclear translocation; type: cell-based, murine
splenocytes of CIA mice = assay: LPS-stimulated splenocytes from treated CIA mice; type: in vivo; details: splenocytes of CIA mice treated orally, LPS 1 μg/ml 24 h
In short: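 CIA was induced in mice by CII/CFA immunization with a CII/IFA boost. Mice received oral test compound at 15 or 60 mg/kg on alternate days, or vehicle. Splenocytes from these mice were cultured with LPS (1 μg/ml) for 24 h.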

[11] = 3 mg/kg peritoneally, versus vehicle

Sequence of NF-κB p65 binding to Nfat5 promoter 1 (Q04206 whole entry): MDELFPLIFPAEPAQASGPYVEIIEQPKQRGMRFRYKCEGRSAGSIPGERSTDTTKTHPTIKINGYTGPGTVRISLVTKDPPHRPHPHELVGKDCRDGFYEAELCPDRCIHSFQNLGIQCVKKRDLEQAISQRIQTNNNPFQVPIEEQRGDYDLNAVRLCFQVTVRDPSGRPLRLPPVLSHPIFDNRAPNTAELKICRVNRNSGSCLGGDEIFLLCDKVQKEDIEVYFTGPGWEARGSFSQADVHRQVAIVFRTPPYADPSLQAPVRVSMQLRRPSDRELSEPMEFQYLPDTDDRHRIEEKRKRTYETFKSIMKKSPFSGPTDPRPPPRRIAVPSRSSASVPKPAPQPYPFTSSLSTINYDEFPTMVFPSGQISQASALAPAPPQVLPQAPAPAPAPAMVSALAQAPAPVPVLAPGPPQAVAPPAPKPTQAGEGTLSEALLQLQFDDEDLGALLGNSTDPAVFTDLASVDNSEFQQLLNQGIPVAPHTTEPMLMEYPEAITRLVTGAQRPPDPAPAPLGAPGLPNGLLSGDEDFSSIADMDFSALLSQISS
Sequence of NF-κB p65 binding to the Nfat5 promoter (Q04207 whole entry): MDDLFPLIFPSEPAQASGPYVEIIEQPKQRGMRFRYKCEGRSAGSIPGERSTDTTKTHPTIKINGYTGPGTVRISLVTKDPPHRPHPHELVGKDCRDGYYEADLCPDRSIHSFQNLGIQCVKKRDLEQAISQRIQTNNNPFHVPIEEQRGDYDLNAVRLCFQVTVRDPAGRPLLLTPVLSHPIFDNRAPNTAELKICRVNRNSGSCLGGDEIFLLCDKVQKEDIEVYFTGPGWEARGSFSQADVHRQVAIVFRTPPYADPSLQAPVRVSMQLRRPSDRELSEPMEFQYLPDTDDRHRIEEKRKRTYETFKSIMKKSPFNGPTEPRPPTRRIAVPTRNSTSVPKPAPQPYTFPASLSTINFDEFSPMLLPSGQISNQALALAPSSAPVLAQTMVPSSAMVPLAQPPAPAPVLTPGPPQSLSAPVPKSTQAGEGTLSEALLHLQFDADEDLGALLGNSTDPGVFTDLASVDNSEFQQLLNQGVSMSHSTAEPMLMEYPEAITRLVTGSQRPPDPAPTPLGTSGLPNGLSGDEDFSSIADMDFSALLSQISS

COc1ccc2c(Cc3ccccc3F)c3[n+](cc2c1OC)CCc1cc2c(cc1-3)OCO2.[Br-] [KRN2, 13-(2-Fluorobenzyl)-9,10-dimethoxy-5,6-dihydro-[1,3]dioxolo[4,5-g]isoquinolino[3,2-a]isoquinolin-7-ium bromide]
NFAT1-dependent reporter activity (NFAT1): only slightly inhibited | ROS (ROS): neither ROS nor p38 MAPK activity was affected | IC50 (NFAT5 [1]): 100 nM | anti-NFAT5 activity relative to BBR (NFAT5 [1]; ratio of IC50 values, KRN2 versus BBR): 40 times | degradation of IκB (NF-κB p65): nor blocked | phosphorylation and translocation of p65 (NF-κB p65): neither influenced | LPS-induced NFAT5 promoter activity (NFAT5 promoter; LPS 1 μg/ml 20 h): specifically repressed | high salt-induced NFAT5 promoter activity (NFAT5 promoter; NaCl 45 mM 20 h): failed to reduce | p38 MAPK activity (p38 MAPK): neither ROS nor p38 MAPK activity was affected | high salt-induced increase in Nfat5 mRNA expression [2]: neither mitigated | iNOS, IL-6, and TNF-α expressions (murine splenocytes): decreases | plasma level after oral administration ([3]; oral administration): not detectable | LPS-stimulated increase in NFAT5 protein and mRNA [4]: mitigated | expression levels of Il6 and Tnf ([4]; LPS): decreased | CREB-dependent reporter (luciferase) activity (CREB): not suppressed | recruitment of NF-κB p65 to the Nfat5 promoter region [5]: nearly completely eliminated | NO production (RAW 264.7 cells): dose-dependently lowered | high salt-induced increase in NFAT5 mRNA and protein (NFAT5 [6]): did not repress | mRNA expression levels of Ar and Bgt (NFAT5 [6]; RAW 264.7 stimulated with high salt (NaCl 45 mM 12 h), 0.8 μM): had no effect | mRNA and protein expression levels of IL-6, TNF-α, and GM-CSF (RAW 264.7 macrophages; RAW 264.7, 0.8 μM, LPS 1 μg/ml): significantly decreased | expression level of iNOS (RAW 264.7 macrophages; RAW 264.7, LPS 1 μg/ml 24 h, western blot): dose-dependently lowered | number of anti-F4/80+ cells infiltrated in joints ([7]; 3 mg/kg peritoneally): declined | paw swelling (ankle and footpad diameter) ([7]; 3 mg/kg peritoneally every day for 2 weeks, versus vehicle): significantly lower | inflammatory cell infiltration, synovial hyperplasia, and joint destruction (H&E) [7, 11]: lesser degrees | arthritis severity ([8]; 3 mg/kg peritoneally every day for 3 weeks from day 21): significantly decreased | serum levels of anti-type II collagen antibody, IL-6, and TNF-α ([8]; 3 mg/kg peritoneally, day 40): significantly decreased | inflammatory cell infiltration, synovial hyperplasia, and joint destruction [8, 11]: limited degree | number of anti-F4/80+ macrophages in joints [8, 11]: significantly lower | CIA development ([8]; oral 3 mg/kg every other day for 3 weeks from day 21 (data not shown)): failed to suppress | NF-κB p65 binding to Nfat5 promoter 1 [9]: dose-dependently inhibited | ELK-dependent reporter (luciferase) activity (ELK): not suppressed | LPS-induced NFAT5 mRNA and protein expression (NFAT5 [10]; RAW 264.7, 0.8 μM, LPS 1 μg/ml): nearly completely blocked | translocation of NFAT5 into the nucleus (NFAT5 [10]; RAW 264.7, 0.8 μM, LPS 1 μg/ml 12 h): inhibited | LPS-stimulated increase in NFAT5 protein expression (NFAT5 [10]; RAW 264.7 macrophages, 0.5 μM, western blot): significantly suppressed

CC(C)C[C@@H](C=O)NC(=O)[C@H](CC(C)C)NC(=O)[C@H](CC(C)C)NC(=O)OCc1ccccc1 [MG132, reference compound] (Cbz-Leu-Leu-Leu-aldehyde)
NF-κB p65 binding to Nfat5 promoter 1 [9]: did not affect it

C[S+]([O-])c1ccc(-c2nc(-c3ccncc3)c(-c3ccc(F)cc3)[nH]2)cc1 (stereo not drawn) [SB253580, reference compound]
high salt-induced increase in NFAT5 mRNA and protein (NFAT5 [6]): completely blocked

COc1ccc2cc3[n+](cc2c1OC)CCc1cc2c(cc1-3)OCO2 [Berberine, reference compound]
IC50 (NFAT5 [1]): 4000 nM

COc1ccc2c(Cc3ccccc3F)c3n(c(=O)c2c1OC)CCc1cc2c(cc1-3)OCO2 [KRN5, 13-(2-Fluorobenzyl)-9,10-dimethoxy-5,6-dihydro-8H-[1,3]dioxolo[4,5-g]isoquinolino[3,2-a]isoquinolin-8-one]
IC50 (NFAT5 [1]): 750 nM | NFAT5 expression in spleen cells stimulated by LPS (splenocytes of CIA mice): reduced | half-life ([3]; plasma, po): > 8 h | expressions of NFAT5, IL-6, MCP-1, and GM-CSF (RAW 264.7 macrophages; RAW 264.7, 1 μM, LPS 1 μg/ml 24 h): inhibited | efficacy in suppressing arthritis compared to methotrexate ([8]; oral 60 mg/kg, methotrexate 5 mg/kg orally twice a week): more potent | arthritis severity ([8]; oral 15 and 60 mg/kg every other day for 3 weeks from day 21): dose-dependently mitigated | serum anti-type II collagen IgG ([8]; oral, day 44): significantly decreased | side effects ([8]; oral, throughout the experiments (data not shown)): no side effects were noted
